Source: paper PMC3561764 (Nature, 2007)
One block for each molecule: values may come before it. No end group written: not given here.

What was measured:
EGFR kinase domain = test: crystal structures of EGFR kinase domain/Mig6 peptide complexes; type: binding; conditions: 25-residue epitope, residues 337–361
[1] = system: EGFR kinase domain K799E mutant; test: interaction with K799E mutant kinase domain; type: binding; conditions: Supplemental Figure 5
[2] = system: EGFR kinase domain attached to lipid vesicles; test: vesicle-based kinase assay; type: biochemical; conditions: wild type kinase 3.5 μM, substrate peptide 1 mM, Fig. 2c
In short: (§1)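 Wild-type EGFR kinase domain assayed either free in solution at 14 μM, or tethered to lipid vesicles at 3.5 μM. Vesicle tethering raises the local kinase concentration and promotes asymmetric dimer formation. Substrate peptide was held at 1 mM in all runs. Activity is reported as initial velocity normalised by kinase concentration.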

EGFR [3] = conditions: mouse skin; ref [8]; cited from earlier work
EGFR [4] = conditions: ref [3],[5],[12]; cited from earlier work
[5] = target: wild type EGFR kinase domain (Homo sapiens, UniProt P00533); test: kinase assay in solution, wild type; type: biochemical; conditions: kinase 14 μM, substrate peptide 1 mM, Fig. 3b
In short: as §1

[6] = target: EGFR kinase domain, wild type (UniProt P00533 696-1022); test: fluorescence polarisation

Molecule: Mig6^segment 1: 25-residue epitope of Mig6 sufficient for binding to the EGFR kinase domain (residues 337–361)
- binding to the EGFR kinase domain (crystal structures) (EGFR kinase domain): sufficient for binding to the EGFR kinase domain
- effect of K799E kinase mutation on interaction with Mig6^segment 1 [1]: does not affect the conformation of the kinase domain or its interaction

- inhibition of the kinase domain attached to lipid vesicles, in words [2]: much less potent
Molecule: 25-residue peptide: 25-residue peptide (residues 340–364), which lacks 3 residues in the N-terminal portion of Mig6^segment 1

B1: Mitogen-induced gene 6 (protein, UniProt Q9UJM3 1-462, looked up)
chain: MSIAGVAAQEIRVPLKTGFLHNGRAMGNMRKTYWSSRSEFKNNFLNIDPITMAYSLNSSAQERLIPLGHASKSAPMNGHCFAENGPSQKSSLPPLLIPPSENLGPHEEDQVVCGFKKLTVNGVCASTPPLTPIKNSPSLFPCAPLCERGSRPLPPLPISEALSLDDTDCEVEFLTSSDTDFLLEDSTLSDFKYDVPGRRSFRGCGQINYAYFDTPAVSAADLSYVSDQNGGVPDPNPPPPQTHRRLRRSHSGPAGSFNKPAIRISNCCIHRASPNSDEDKPEVPPRVPIPPRPVKPDYRRWSAEVTSSTYSDEDRPPKVPPREPLSPSNSRTPSPKSLPSYLNGVMPPTQSFAPDPKYVSSKALQRQNSEGSASKVPCILPIIENGKKVSSTHYYLLPERPPYLDKYEKFFREAEETNGGAQIQPLPADCGISSATEKPDSKTKMDLGGHVKRKHLSYVVSP
modifications: full-length C-terminal Myc tag
- inhibition of EGFR-mediated signals (EGFR [3]): inhibits EGFR-mediated signals in mouse skin
- binding to activated EGFR compared with unliganded receptor (EGFR [4]): bind more tightly to activated EGFR than to the unliganded receptor

- inhibition of basal activity of wild type kinase domain in solution, in words [5]: does not show any inhibition
B2: Mig6^segment 1–2 (Y358A) (peptide, UniProt Q9UJM3 336-412, looked up, variant M346L Y358A)
chain: KSLPSYLNGVLPPTQSFAPDPKAVSSKALQRQNSEGSASKVPCILPIIENGKKVSSTHYYLLPERPPYLDKYEKFFR

- binding result [6]: binds
Molecule: SPKSLPSYLNGVLPPTQSFAPDPKYVSSKA (peptide, UniProt Q9UJM3 334-363, looked up, also: fluorescein label, position not given here) [30-residue fluorescein-labeled Mig6 peptide (residues 334–363) M346L]
